Measured values pooled from the literature.
Each line is one published result; the experiments were not run side by side.

| Structure (SMILES) | assay | test system | setting | quantity | value |
| --- | --- | --- | --- | --- | --- |
| CCOC(=O)C1=C(C)N/C(=C/c2cc(C)n(-c3ccc(CN(C)C)cc3)c2C)C1=O | metabolic stability | mouse, liver microsomes | 1 µM | half-life | 56 min |
| CCc1cc(C(=O)NC)c2nccc(N3CCc4c(cc(Cn5ccnc5)cc4-c4cn(C)nc4C(F)(F)F)C3=O)c2c1 |  | male Sprague-Dawley rat, plasma | intravenous, 3 mg/kg | C0 | 2600 ng/mL |
| Cc1noc(C)c1Cn1cc(N2C(=O)N(Cc3cccc(O)c3)C(C)(C)C2=O)cn1 |  | male Sprague-Dawley rat, plasma | oral, 100 mg/kg, 4 h, single dose | concentration | 2.9 ng/mL |
| COc1cccc(-c2n[nH]c(SCc3ccccn3)n2)c1OC |  | male Sprague-Dawley rat, plasma | oral, 10 mg/kg, 2 h, single dose | concentration | 1160 ng/mL |
| COC(=O)[C@H](N)CSSC[C@@H](N)C(=O)OC | chemical stability | rat, plasma |  | half-life | 8.14 min |
| CCOC(=O)C1=C(C)N/C(=C/c2cc(C)n(-c3cccc(C(F)(F)F)c3)c2C)C1=O | metabolic stability | mouse, liver microsomes | 1 µM | half-life | 18 min |
| COc1cc2c3c(n(CCCN4CCOCC4)c(=O)c2cc1OC)-c1cc2c(cc1C3=O)OCO2 |  | female Fischer 344 rat, plasma | intravenous, 12 mg/m², single dose | half-life | 252 min |
| CC1=C(C(=O)OC(C)(C)C)C(=O)/C(=C\c2cc(C)n(-c3ccccc3C(F)(F)F)c2C)N1 | metabolic stability | mouse, liver microsomes | 1 µM | half-life | 20 min |
| Oc1c(Br)cc(Cl)c2cccnc12 |  | Sprague-Dawley rat, plasma | intravenous, 2 mg/kg | C0 | 2400 ng/mL |
| CCOC(=O)[C@@]12C[C@@H]1[C@@H](n1ccc3c(NC)nc(C#Cc4ccc(Cl)s4)nc31)[C@H](O)[C@@H]2O |  | male Sprague-Dawley rat, plasma | oral, 10 mg/kg, 15 min | concentration | 45.5 ng/mL |
| Cc1noc(C)c1Cn1cc(N2C(=O)CN(Cc3cccc(O)c3)C2=O)cn1 |  | male Sprague-Dawley rat, plasma | intravenous, 1 mg/kg, 30 min | concentration | 12.1 ng/mL |
| CCc1cc(-c2noc(-c3cc(OC)nc(C4CCCC4)c3)n2)cc(C)c1OC[C@@H](O)CO |  | Wistar rat, plasma | oral, 10 mg/kg, 24 h, single dose | concentration | 350 ng/mL |
| CC1=C(C(=O)OCc2ccccc2)C(=O)/C(=C\c2cc(C)n(-c3ccccc3C(F)(F)F)c2C)N1 | metabolic stability | mouse, liver microsomes | 1 µM | half-life | 3.1 min |
| COc1ccc2c(=O)n(C)c(-c3ccccc3)nc2c1 |  | male Sprague-Dawley rat, lung | oral, 30 mg/kg, 30 min, single dose | concentration | 27.5 ng/g |
| Cc1ccc(-c2cc(C(F)(F)F)nn2-c2ccc(S(N)(=O)=O)cc2)cc1 |  | male Sprague-Dawley rat, blood | oral, 20 mg/kg, 8 h | concentration | 11.1 µM |
